Results collected from several papers.
Each line is one published result; the experiments were not run side by side.

N#C[C@@]12C[C@@H]1[C@@H](n1cnc3c(N[C@@H](C4CCC4)C4CC4)nc(I)nc31)[C@H](O)[C@@H]2O
AUC(0-inf) (male Wistar rat; plasma; oral; 1 mg/kg): 19.2 ng·h/mL

O=C1CC[C@H](N2Cc3cc(N4CCN(CC5CCN(c6ccc([C@@H]7c8ccc(O)cc8CC[C@@H]7c7ccccc7)cc6)CC5)CC4)ccc3C2=O)C(=O)N1
AUC(0-t) (female Sprague-Dawley rat; plasma; oral; 20 mg/kg; fasted): 11000 ng·h/mL

CC(=Nc1ccc(N=Cc2cnccn2)cc1)N(C)C
AUC(0-t) (male Sprague-Dawley rat; plasma; oral; 200 mg/kg): 305 ng·h/mL

O=c1cc(-c2ccc(O)c(O)c2)oc2cc(O)cc(O)c12
AUC(0-inf) (male Sprague-Dawley rat; plasma; oral; 30 mg/kg): 98.6 ng·h/mL

C[C@H]1[C@@H](O)O[C@@H]2O[C@@]3(C)CC[C@H]4[C@H](C)CC[C@@H]1[C@@]24OO3
AUC(0-t) (Sprague-Dawley rat; plasma; oral; 10 mg/kg): 197 ng·h/mL

C=C(F)C(=O)N1CCN(c2nc(OC[C@@H]3CCCN3C)nc3c2CCN(c2cccc4cccc(Cl)c24)C3)C[C@@H]1CC#N
AUC(0-t) (male Sprague-Dawley rat; plasma; intravenous; 5 mg/kg): 1860 ng·h/mL

COc1ccc2cc3n(c(=O)c2c1OC)CCc1cc2c(cc1-3)OCO2
AUC(0-inf) (male Sprague-Dawley rat; blood; oral; 50 mg/kg): 985 ng·h/mL

CC1(CN)CCN(c2cnc3c(Sc4ccncc4Cl)n[nH]c3n2)CC1
AUC (male Sprague-Dawley rat; plasma; oral; 10 mg/kg): 411 ng·h/mL

Cc1c(C(=O)O)ccc2c3n(nc12)[C@@H]1[C@H](C3)N(CC2CC2)[C@@]2(C(=O)Nc3cc(Cl)ccc32)[C@H]1c1cccc(Cl)c1F
AUC(0-inf) (male rat; plasma; oral; 2 mg/kg): 64.2 µM·h

CCC[C@H](NC(=O)[C@@H]1CCCN1C(=O)[C@@H](NC(=O)[C@H](N)CC(N)=O)[C@@H](C)CC)C(=O)N[C@@H](CC(C)C)C(=O)N[C@@H](Cc1ccc(O)cc1)C(=O)N[C@H](CO)C(=O)N[C@@H](Cc1ccccc1)C(=O)N[C@@H](C)C(=O)N[C@H](CO)C(N)=O
AUC(0-t) (rat; plasma; subcutaneous; 10 mg/kg; single dose): 1200 ng·h/mL

O=C1c2ccncc2C(=O)c2c1[nH]c1ccccc21
AUC(0-inf) (rat; plasma; intravenous; 5 mg/kg; single dose): 8.58 µM·h

O=C(C=Cc1ccccc1)Nc1cc(-c2ccnc(N3CCC(O)CC3)c2)ccn1
AUC(0-inf) (female Sprague-Dawley rat; plasma; oral; 50 mg/kg): 1400 ng·h/mL
